# Assay results from different studies.
# Compare with care: the assays were run in different laboratories.
# Target: Beta-2 adrenergic receptor (ADRB2, Homo sapiens, UniProt P07550)
Structure (SMILES),test,setting,endpoint,value
Cc1c(N2CCNCC2)nc2ccc(Br)cc2c1C(=O)NC[C@H](CCC(=O)O)c1ccccc1Cl,ligand displacement,10 µM,inhibition,18.4%
CN(CCN1CCC(OC(=O)Nc2ccccc2-c2ccccc2)CC1)C(=O)c1ccc(CN2CCC(C(N)=O)CC2)cc1,"ligand displacement, radioligand",1 µM,inhibition,-1%
CC(Cc1ccc2c(c1)OCO2)NCC(O)c1ccc(O)c(O)c1 (centres unmarked),"β-arrestin recruitment, agonist",,Emax,131%
CCN(CC)CCCC[C@H](NC(=O)[C@H](CC(C)C)NC(=O)[C@H](C)NC(=O)[C@H](Cc1ccccc1)NC(=O)c1ccc(C(C)(C)C)cc1)C(=O)N[C@@H](CO)C(=O)OC,"ligand displacement, radioligand",10 µM,remaining binding,101%
Nc1ncc(-c2nc(N3CCOCC3)nc(N3CCOCC3)n2)c(C(F)F)n1,"cell-free assay, radioligand",10 µM,remaining signal,98%
CC(C)N1CCC[C@H]1CNC(=O)c1cn(C2CCCC2)c(=O)c2c1c1ccccc1n2C,"ligand displacement, radioligand",10 µM,inhibition,-8%
COCc1c(-c2cc3cc(C)cc(OC)c3s2)c2c(N)ncnn2c1CN1CCNC(=O)C1,"ligand displacement, radioligand",10 µM,inhibition,14%
c1ccc(C(NCCNC(c2ccccc2)c2ccccc2)c2ccccc2)cc1,cell-free assay,10 µM,inhibition,1%
COc1ccc(S(=O)(=O)N2CCCCC2)cc1C,"ligand displacement, radioligand",10 µM,inhibition,< 30%
O=C(Nc1cccnn1)N1CCN([C@@H]2CCOc3cc(C(F)(F)F)ccc32)CC1,cell-free assay,20 µM,inhibition,10%
Clc1ccc2c(C3CCN(CCc4c[nH]c5ccccc45)CC3)c[nH]c2c1,"ligand displacement, radioligand",10 µM,inhibition,91%
Cn1cncc1[C@@](O)(COc1ccc(C#N)cc1-c1ccc(OC(F)(F)F)cc1)c1ccc(C#N)cc1,ligand displacement,10 µM,inhibition,23.1%
CC(C)Cn1cnc2c(N)nc3ccccc3c21,"ligand displacement, radioligand",10 µM,inhibition,18%
O=C(NC[C@H](O)CO)[C@@H]1C[C@H](c2ccccc2)CCN1 (mixture of isomers),"ligand displacement, radioligand",10 µM,inhibition,-15.9%
